This is an account of results in paper PMC10373183 (ACS Omega, 2023).

Entries after “also recorded” stand apart in the source; their conditions may differ.

One data set deals with U937 cells. In words: CellTiter-Glo Luminescent cell viability assay. The data set is classed as cell-based, human. Conditions: for inhibition at 25 µM / inhibition at 50 µM / inhibition at 100 µM / inhibition at 200 µM / GI50: Homo sapiens; for inhibition at 25 µM / inhibition at 50 µM / inhibition at 100 µM / inhibition at 200 µM: U-937, 72 h, read-out: percent inhibition at various concentrations of compounds (CellTiter-Glo, antiproliferative); for GI50: U-937, read-out: antiproliferative (U937) GI50; for antiproliferative activity (in words) / percent inhibition at various concentrations of compounds (CellTiter-Glo, antiproliferative): U937 cells; for antiproliferative activity (in words): CellTiter-Glo, four concentrations; for percent inhibition at various concentrations of compounds (CellTiter-Glo, antiproliferative): 72 h, Mitomycin C = 100%, DMSO = 0%. In a few lines: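 U937 cells incubated 72 h with test compound at four concentrations; CellTiter-Glo reagent added at equal volume, shaken 2 min to lyse, then held 10 min at room temperature before luminescence read. Viability = RLU test × 100/RLU control, converted to percent inhibition. GI50 fitted from percent inhibition. Mitomycin C positive control; DMSO diluent as negative control.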

Data set [1] in a line: LDH release cytotoxicity assay. Conditions: human, U937 cells. It counts as cell-based. In a few lines: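 U937 cells plated and exposed to test compound at several concentrations for 4 h at 37 °C, with Triton X-100 as positive cytotoxicity control. Plates spun 1000 RPM for 5 min. Supernatants mixed with LDH detection reagent for 10 min in the dark at room temperature, then read at OD 490 nm. LC50 fitted from percent activity.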

Take `Cc1n[nH]c(C)c1S(=O)(=O)NCCC1=CCCCC1` [MR-S1-1, N-(2-(Cyclohex-1-en-1-yl)ethyl)-3,5-dimethyl-1H-pyrazole-4-sulfonamide]: in the data set with U937 cells, the inhibition at 25 µM came to 18.6%, the inhibition at 50 µM worked out at 34.5%, the inhibition at 100 µM amounted to 54.2% and the inhibition at 200 µM worked out at 64.2%. In addition, in the data set with U937 cells, the GI50 is 1.7 µM and the “antiproliferative activity (in words)” value was “moderate anti-proliferative activity”. Besides, in data set [1], the inhibition at 4 h, 12.5 µM was -0.9%; the inhibition at 4 h, 25 µM is -2.2%; the inhibition at 4 h, 50 µM is -0.4%; the inhibition at 4 h, 100 µM is -1.8%.
On to `Cc1nn(C)c(C)c1S(=O)(=O)NCCC1=CCCCC1` [MR-S1-2, N-(2-(Cyclohex-1-en-1-yl)ethyl)-1,3,5-trimethyl-1H-pyrazole-4-sulfonamide], for which, in the data set on U937 cells, the inhibition at 25 µM came to 24.8%, the inhibition at 50 µM was found to be 29.3%, the inhibition at 100 µM is 42.2% and the inhibition at 200 µM was found to be 58%. Moreover, the GI50 with U937 cells is greater than 200 µM. Further, in data set [1], the inhibition at 4 h, 12.5 µM is -1.3%; the inhibition at 4 h, 25 µM was -3.6%; the inhibition at 4 h, 50 µM is -3.1%; the inhibition at 4 h, 100 µM is -5.3%.
As to `CCCOc1ccc(CCNS(=O)(=O)c2c(C)n[nH]c2C)cc1OCCC` [MR-S1-12, N-(3,4-Dipropoxyphenethyl)-3,5-dimethyl-1H-pyrazole-4-sulfonamide], in the data set with U937 cells, the inhibition at 25 µM was found to be 35.9%, the inhibition at 50 µM worked out at 94.9%, the inhibition at 100 µM is 100% and the inhibition at 200 µM was 99.3%. In addition, in the data set with U937 cells, the GI50 worked out at 3.3 µM and the “antiproliferative activity (in words)” value is “good antiproliferative activity; also recorded: potent”. In data set [1], the inhibition at 4 h, 12.5 µM was -2.2%; the inhibition at 4 h, 25 µM was 0.7%; the inhibition at 4 h, 50 µM was -2.7%; the inhibition at 4 h, 100 µM was -0.9%.
As for `Cc1nn(C)c(C)c1S(=O)(=O)N[C@H](C)c1cccc2ccccc12` [MR-S1-15, (R)-1,3,5-Trimethyl-N-(1-(naphthalen-1-yl)ethyl)-1H-pyrazole-4-sulfonamide], in the data set with U937 cells, the inhibition at 25 µM was found to be 19.5%, the inhibition at 50 µM is 65.1%, the inhibition at 100 µM amounted to 88.5% and the inhibition at 200 µM is 101%. For the same compound, in the data set with U937 cells, the GI50 was 3 µM and the “antiproliferative activity (in words)” value was “good antiproliferative activity; also recorded: most potent”. Further, in data set [1], the inhibition at 4 h, 12.5 µM was 0%; the inhibition at 4 h, 25 µM is -1.3%; the inhibition at 4 h, 50 µM is -1.8%; the inhibition at 4 h, 100 µM was -2.7%.
As to `Cc1nn(C)c(C)c1S(=O)(=O)NCCc1c[nH]c2ccccc12` [MR-S1-17, N-(2-(1H-Indol-3-yl)ethyl)-1,3,5-trimethyl-1H-pyrazole-4-sulfonamide], in the data set with U937 cells, the inhibition at 25 µM is 18.6%, the inhibition at 50 µM was 12.9%, the inhibition at 100 µM was found to be 32.2% and the inhibition at 200 µM worked out at 12.9%. In the data set on U937 cells, the GI50 is greater than 200 µM and the “antiproliferative activity (in words)” value was “impotent; also recorded: less anti-proliferative activity”. Besides, in data set [1], the inhibition at 4 h, 12.5 µM was -0.9%; the inhibition at 4 h, 25 µM is -2%; the inhibition at 4 h, 50 µM was -2%; the inhibition at 4 h, 100 µM was -1.6%.
For `CCOCCn1c(C2CCN(S(=O)(=O)c3c(C)n[nH]c3C)CC2)nc2ccccc21` [MR-S1-19, 2-(1-((3,5-Dimethyl-1H-pyrazol-4-yl)sulfonyl)piperidin-4-yl)-1-(2-ethoxyethyl)-1H-benzo[d]imidazole], in the data set on U937 cells, the inhibition at 25 µM is -5%, the inhibition at 50 µM came to 2.2%, the inhibition at 100 µM is -1.3% and the inhibition at 200 µM amounted to 18%. Further, in the data set on U937 cells, the concentration for 50% growth inhibition (GI50) is greater than 200 µM and the “antiproliferative activity (in words)” value was “impotent; also recorded: less anti-proliferative activity”. Besides, in data set [1], the inhibition at 4 h, 12.5 µM is -4.9%; the inhibition at 4 h, 25 µM is -1.3%; the inhibition at 4 h, 50 µM is -1.8%; the inhibition at 4 h, 100 µM was -4%.
For the compound `Cc1n[nH]c(C)c1S(=O)(=O)NCCc1ccc(Cl)cc1` [MR-S1-5, N-(4-Chlorophenethyl)-3,5-dimethyl-1H-pyrazole-4-sulfonamide], in the data set with U937 cells, the inhibition at 25 µM was determined as 48.3%, the inhibition at 50 µM came out at 44.2%, the inhibition at 100 µM was found to be 61.5% and the inhibition at 200 µM is 78.7%. Further, in the data set with U937 cells, the concentration for 50% growth inhibition (GI50) worked out at 16 µM and the “antiproliferative activity (in words)” value was “moderate anti-proliferative activity”. Moreover, in data set [1], the inhibition at 4 h, 12.5 µM is -1.8%; the inhibition at 4 h, 25 µM was -2.2%; the inhibition at 4 h, 50 µM is -0.2%; the inhibition at 4 h, 100 µM was -2.7%.
In the case of `Cc1nn(C)c(C)c1S(=O)(=O)N1CCC(c2nc3ccccc3[nH]2)CC1` [MR-S1-18, 2-(1-((1,3,5-Trimethyl-1H-pyrazol-4-yl)sulfonyl)piperidin-4-yl)-1H-benzo[d]imidazole], in the data set on U937 cells, the inhibition at 25 µM was 11.7%, the inhibition at 50 µM was 36.4%, the inhibition at 100 µM came to 43.9% and the inhibition at 200 µM is 83.4%. Further, in the data set on U937 cells, the GI50 was determined as 92.6 µM and the “antiproliferative activity (in words)” value was “good antiproliferative activity”. Further, in data set [1], the inhibition at 4 h, 12.5 µM is 0.2%; the inhibition at 4 h, 25 µM is -1.8%; the inhibition at 4 h, 50 µM was 0.2%; the inhibition at 4 h, 100 µM was -0.4%.
As to `Cc1n[nH]c(C)c1S(=O)(=O)NCCc1ccccc1` [MR-S1-3, 3,5-Dimethyl-N-phenethyl-1H-pyrazole-4-sulfonamide], in the data set on U937 cells, the inhibition at 25 µM is 12.7%, the inhibition at 50 µM was 24.5%, the inhibition at 100 µM is 31.8% and the inhibition at 200 µM was found to be 74.8%. For the same compound, in the data set on U937 cells, the GI50 was found to be 16 µM and the “antiproliferative activity (in words)” value is reported as “moderate anti-proliferative activity”. Also, in data set [1], the inhibition at 4 h, 12.5 µM is -0.9%; the inhibition at 4 h, 25 µM is -2.4%; the inhibition at 4 h, 50 µM is -1.3%; the inhibition at 4 h, 100 µM was -1.3%.
Turning to “N-(3,4-Bis(methoxy-d3)phenethyl-d6)-3,5-dimethyl-1H-pyrazole-4-sulfonamide [MR-S1-10]”, the “percent inhibition at various concentrations of compounds (CellTiter-Glo, antiproliferative)” value with U937 cells (25 μM compound) is “–8.1%”; in the data set on U937 cells (50 μM compound), “–37.5%”; in the data set with U937 cells (100 μM compound) it was “–39.0%”; in the data set on U937 cells (200 μM compound), “–14.5%”. Moreover, the “antiproliferative activity (in words)” value in the data set on U937 cells is “less anti-proliferative activity”.
For `Cc1n[nH]c(C)c1S(=O)(=O)NCCc1c[nH]c2ccccc12` [MR-S1-16, N-(2-(1H-Indol-3-yl)ethyl)-3,5-dimethyl-1H-pyrazole-4-sulfonamide], in the data set on U937 cells, the inhibition at 25 µM came to 14.5%, the inhibition at 50 µM was found to be 24.1%, the inhibition at 100 µM turned out to be 22.5% and the inhibition at 200 µM is 55.9%. Moreover, the GI50 with U937 cells is greater than 200 µM. Besides, in data set [1], the inhibition at 4 h, 12.5 µM came out at 3.8%; the inhibition at 4 h, 25 µM is -0.9%; the inhibition at 4 h, 50 µM is -1.6%; the inhibition at 4 h, 100 µM is -1.8%.
